# Screening data: PubChem, Broad Institute
# S100A4 inh HTS – inhibitors of S100A4-myosin IIA peptide binding, primary screen, biochemical, fluorescence polarization, TAMRA-MyoIIA peptide. inhibition, % at 10.7 µM. actives 0.14% (n = 360,000);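 active = mean inhibition of at least 70% across replicates, with every replicate also reaching that level; inconclusive = mean inhibition reaches 70% but some replicates fall short; inactive = mean inhibition below 70%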
# Target sequence (P26447 whole entry, looked up): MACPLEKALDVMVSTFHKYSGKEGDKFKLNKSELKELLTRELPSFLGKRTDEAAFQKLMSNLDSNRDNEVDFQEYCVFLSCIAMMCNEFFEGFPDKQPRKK
#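 Compound dosing: one dose per compound; test system: human S100A4 monomer with TAMRA-labelled myosin IIA peptide; probe or stimulus: TAMRA-labelled myosin IIA heavy-chain peptide probe, 5 nM; medium: HEPES buffer with Ca2+, pH 7.2; schedule: 5 min incubation before reading; benchmarks: neutral control DMSO, positive control TFP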
# CDK5 inh – inhibitors of human CDK5/p35 kinase, primary screen, biochemical, single concentration; actives 0.01% (n = 330,000); inhibition, % at 10 µM; Cyclin-dependent kinase 5 (Homo sapiens) + Cyclin-dependent kinase 5 activator 1 (Homo …; Recombinant CDK5/p35, ADP-Glo luminescence, 60 min;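 active = highest replicate inhibition of at least 50% and at least 75% of replicates reaching 50%; inconclusive = only one of the two criteria met; inactive = both criteria failed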;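 note: plate controls were DMSO neutral control for no effect and GW8510 at 10 µM for full effect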
# CAL PDZ FP-1 – untagged CAL PDZ binding inhibitors, primary screen, biochemical, fluorescence polarization, HTS | Golgi-associated PDZ and coiled-coil motif-containing protein (Homo sapiens), Q9HD26 | purified CAL PDZ, TMR-peptide fluorescence polarization, 1 h | inhibition, % at 24.9 µM | actives 0.92% (n = 300,000) | AID 602252, 2012;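 active = mean inhibition of at least 30% with at least half of replicates also reaching 30%; inconclusive = no clear call, values can overlap the other calls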;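 note: 0% = DMSO neutral control and 100% = excess unlabeled competitor peptide PRC23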
# C2C12 statin – suppressors of statin myotoxicity in C2C12 myotubes, primary screen, cell-based, single point, plate reader | C2C12 myotubes + simvastatin, ATP luminescence, 48 h; scaled: DMSO 0, geranylgeraniol control 100 | rescue of ATP level, % at 7.49 µM | actives 0.78% (n = 330,000);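 active = mean ATP rescue above about 67%, or every replicate alone reaching that limit, limit read from the data, passing the limit was not always enough; inconclusive = no clear call, values can overlap the other calls; inactive = mean under the limit and some replicate under it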;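 note: myotubes were challenged with 10 µM simvastatin during compound exposure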
# dFosB activator – activators of delta FosB homodimer, primary screen, biochemical, fluorescence polarization, TAMRA-CDK5 oligo, single point; Protein FosB (Mus musculus), P13346; purified delta FosB; percent of positive-control signal above neutral wells; activation, % at 25 µM; actives 0.99% (n = 340,000);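 active = mean activation above about 17%, with every replicate also reaching it, limit read from the data, passing the limit was not always enough; inconclusive = only one of the two conditions met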
# Target sequence (P13346 whole entry, looked up): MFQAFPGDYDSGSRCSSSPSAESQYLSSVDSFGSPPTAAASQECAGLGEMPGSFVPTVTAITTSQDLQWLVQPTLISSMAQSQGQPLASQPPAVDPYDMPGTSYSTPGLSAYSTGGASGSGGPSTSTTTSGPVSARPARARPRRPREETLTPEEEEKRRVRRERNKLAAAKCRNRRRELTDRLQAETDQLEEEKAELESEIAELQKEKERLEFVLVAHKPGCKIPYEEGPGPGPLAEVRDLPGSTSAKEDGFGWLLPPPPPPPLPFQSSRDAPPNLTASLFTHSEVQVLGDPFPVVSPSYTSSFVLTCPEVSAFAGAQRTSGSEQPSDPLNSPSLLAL
# CAL PDZ FP-2 – CAL PDZ peptide-binding inhibitors, primary screen, biochemical, fluorescence polarization, Cer-tagged CAL PDZ, HTS; Golgi-associated PDZ and coiled-coil motif-containing protein (Homo sapiens), Q9HD26; purified CAL PDZ, TMR-peptide fluorescence polarization, 1 h; inhibition, % at 20 µM; actives 0.02% (n = 330,000);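 active = highest replicate inhibition of at least 40%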;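 note: plate controls were DMSO neutral control wells for no effect and unlabeled competitor peptide control wells for full effect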
#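 material = purified tagged CAL PDZ domain construct (CerCALP) | compound dosing = 20 µM, one dose | times = 1 h at RT | measured by = fluorescence polarization from S- and P-plane intensities, G-factor corrected | read-out = inhibition from polarization loss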
# Starred values were filed as active, the others as inactive; ? = inconclusive; . = no result shown; + = active, no number. Shown are actives, neighbours in structure and some others; about 2% of the full set was active somewhere.
SMILES,S100A4 inh HTS,CDK5 inh,CAL PDZ FP-1,C2C12 statin,dFosB activator,CAL PDZ FP-2
Cc1ccc(OCc2nc(C#N)c(NCc3ccco3)o2)cc1,.,0,.,8,-6,1
CSC(=S)N/N=C/c1ccccc1,5,0,2,87*,4,0
COC(=O)c1cc(COC(=O)c2ccc(OC)c(S(=O)(=O)N3CCCC3)c2)oc1C,.,-1,-5,90*,2,-1
C[C@]12c3[nH]c4cc(-c5ccco5)ccc4c3CCN1C(=O)[C@@H](CC(=O)NCCN1CCOCC1)C[C@@H]2C(=O)N1CCCCC1,54,1,48*,-2,-11,-1
O=C(NCC(F)(F)F)c1ccc(S(=O)(=O)Nc2ccccc2N2CCCC2)cc1,7,2,4,10,53*,1
Cc1cc(=O)n2nc(N3CCCC(C(=O)NCc4ccc(F)cc4)C3)sc2n1 (stereo not given),-1,0,-6,29,-7,0
CC(=O)N1CCN(C(=S)c2ccc(Cl)cc2)CC1,.,-2,43*,.,9,0
O=C(C1CC1)N1CCC(C(O)(c2ccccc2)c2ccccc2)CC1,.,0,-4,85*,0,1
CO[C@@H]1CN(C)C(=O)c2ccc(NC(C)=O)cc2OC[C@H](C)N(Cc2cc(F)ccc2F)C[C@@H]1C,105*,.,.,-7,.,.
CC(=O)Nc1ccc(NC(=O)C(C)N(C)CC(=O)Nc2ccccc2Br)cc1 (stereo not given),-10,0,33*,8,-1,-2
O=C(Nc1cnccn1)Nc1ccccc1F,2,-2,52*,.,-1,-1
COc1cccc(S(=O)(=O)N2CC[C@@H]3[C@H]2c2cc(C#Cc4ccccc4)ccc2N[C@@H]3CO)c1,5,.,.,-7,.,.
CC(C)CC#Cc1cnc2c(c1)C(=O)N([C@H](C)CO)C[C@H](C)[C@@H](CN(C)C(=O)Cc1ccccc1)O2,2,.,.,77*,.,.
O=C(NCC(c1ccco1)N1CCN(c2ccccc2)CC1)C(=O)NC1CCCCC1 (stereo not given),-5,1,36*,5,15,0
O=C(COc1ccccc1F)NCCc1ccc2c(c1)OCCO2,2,0,0,126*,1,0
CC(C)c1c(Cl)c(O)c(-c2ccccc2)c(=O)n1-c1ccc(F)cc1,.,0,38*,.,-1,0
NC1=NC(=O)/C(=C\c2ccc(O)c([N+](=O)[O-])c2)S1,-1,-1,.,.,3,-2
O=[N+]([O-])c1ccc(OCc2cnc(Cl)s2)c([N+](=O)[O-])c1,1,0,.,.,-4,-1
CCOC(=O)c1[nH]c(C)c(C(=O)NC2CCCCC2)c1C,0,0,.,2,-7,1
O=C(Nc1ccc(N2CCOCC2)cc1)c1cccnc1,.,-1,-2,.,-2,-1
O=C(NCC(=O)N(Cc1ccccc1)C(C(=O)NC1CCCC1)c1cccnc1)c1ccco1 (stereo not given),.,1,0,10,-4,.
c1ccc(N2CCN(c3nc(NCc4ccco4)c4ccccc4n3)CC2)cc1,.,0,.,3,45*,0
COc1ccc(CN2CCC(CO)(CCOc3ccccc3)CC2)cc1C,1,-1,-8,-2,-8,-1
CN1C(=O)CSc2ccc(NC(=O)N3CCc4ccccc43)cc21,-14,1,-2,-2,-8,0
O=C(CCS(=O)(=O)c1ccc(F)cc1)Nc1nnc(-c2cccs2)o1,-6,0,-1,-5,4,0
SMILES,S100A4 inh HTS,CDK5 inh,CAL PDZ FP-1,C2C12 statin,dFosB activator,CAL PDZ FP-2
COc1ccc(CNC(=O)O[C@]23C[C@H]4C(=O)N(c5ccccc5)C(=O)[C@H]4C[C@@]2(O)CN(S(=O)(=O)c2ccc(C)cc2)C3)cc1OC,-3,.,.,6,.,.
Cc1cccc(C)c1NC(=S)N/N=C/c1c(Cl)cccc1Cl,-1,-3,33*,.,13,-2
Oc1cccc(/C=N/Nc2cc(N3CCCC3)nc(N3CCCC3)n2)c1,.,0,-1,.,57*,-1
NS(=O)(=O)c1ccc(CCNC(=O)COC(=O)C2CCC2)cc1,7,0,47*,43,-1,-1
CCOC(=O)C1CCN(C(=O)CCS(=O)(=O)c2ccc3c(c2)n(C)c(=O)c(=O)n3C)CC1,-2,0,52*,9,-3,-2
CC1CC2(C)Oc3ccccc3C3OCC1(CO)C(C)C32 (stereo not given),-2,-1,-2,38,-6,-2
CC(C)CC#Cc1ccc2c(c1)O[C@@H](CN(C)C(=O)NC1CCCC1)[C@@H](C)CN([C@H](C)CO)S2(=O)=O,13,.,.,.,.,.
CC(=O)NCc1ccc(C(=O)CCl)cc1,-25,1,-1,-1,0,0
CCCS(=O)(=O)NC(=O)C1(C)CCN(C(=O)c2ccc(OC)cc2)C1 (stereo not given),.,.,.,7,.,.
O=C(c1ccccc1)c1ccc(Cn2cc(CCCO)nn2)cc1,-7,1,-3,150*,3,-1
NS(=O)(=O)c1ccc(CNC(=O)c2cc(-c3cccnc3)nc3ccc(Cl)cc23)cc1,-2,1,-3,9,15,0
NC(=O)c1ccnc2c(O)cccc12,4,0,1,11,-4,0
Cc1ccc(NC(=O)c2ccc(NCCN)c([N+](=O)[O-])c2)cc1Cl,1,1,-3,.,39*,0
CN1CCN(CCN2CCn3c2nc2ccccc23)CC1,.,4,-4,81*,4,0
CCN(C(=O)COC(=O)c1ccc([N+](=O)[O-])o1)C1CCCCC1,0,0,125*,-5,1,1
